Experimental data as given in ChEMBL document CHEMBL1130204, “3 alpha-Hydroxy-3 beta-(phenylethynyl)-5 beta-pregnan-20-ones: synthesis and pharmacological activity of neuroactive steroids with high affinity for GABAA receptors” (J Med Chem, 1997).

Tests used:
[1] = species on record: Rattus norvegicus; test: The maximum inhibitory potency was calculated by fitting [35S]TBPS inhibition data to a sigmoid function (rat brain cortical P2 membranes) (high affinity); assay type: functional
Summary of the method: (§1)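 Rat cortical P2 membranes, washed in 200 mM NaCl/50 mM Na-K phosphate pH 7.4, incubated 90 min at room temperature with 2 nM [35S]TBPS, 5 µM GABA and test drug in DMSO (final 0.5%). Nonspecific binding taken with 2 µM unlabeled TBPS. Filtration, then scintillation counting. Partial vs full and one- vs two-component models chosen by F-test. IC50 and Imax come from individual experiments, given as mean ± SEM of 3–4.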

[2] = biological target: T1, GABA-A receptor; alpha-1/beta-2/gamma-2 (Homo sapiens, UniProt P14867+P18507+P47870); test: Steroid potentiation of 5% GABA responses in Xenopus oocytes expressing human alpha-1-beta-2-gamma-2L subunits of GABA-A receptor; assay type: functional, cell-based, Oocyte
T1 sequence (P14867 whole entry): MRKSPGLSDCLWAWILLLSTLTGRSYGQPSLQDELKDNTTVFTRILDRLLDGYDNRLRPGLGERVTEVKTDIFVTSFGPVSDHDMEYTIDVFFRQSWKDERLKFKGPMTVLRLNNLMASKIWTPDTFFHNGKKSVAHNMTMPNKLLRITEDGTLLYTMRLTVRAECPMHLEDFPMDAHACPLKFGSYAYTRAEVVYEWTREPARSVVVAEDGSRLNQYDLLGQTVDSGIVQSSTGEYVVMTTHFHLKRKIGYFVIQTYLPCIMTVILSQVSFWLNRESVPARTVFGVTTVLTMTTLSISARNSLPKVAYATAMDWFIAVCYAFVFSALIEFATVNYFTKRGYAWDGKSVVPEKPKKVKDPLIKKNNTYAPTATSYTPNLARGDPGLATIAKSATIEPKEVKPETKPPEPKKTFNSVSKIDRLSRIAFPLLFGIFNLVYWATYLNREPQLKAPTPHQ
T1 sequence (P47870 whole entry): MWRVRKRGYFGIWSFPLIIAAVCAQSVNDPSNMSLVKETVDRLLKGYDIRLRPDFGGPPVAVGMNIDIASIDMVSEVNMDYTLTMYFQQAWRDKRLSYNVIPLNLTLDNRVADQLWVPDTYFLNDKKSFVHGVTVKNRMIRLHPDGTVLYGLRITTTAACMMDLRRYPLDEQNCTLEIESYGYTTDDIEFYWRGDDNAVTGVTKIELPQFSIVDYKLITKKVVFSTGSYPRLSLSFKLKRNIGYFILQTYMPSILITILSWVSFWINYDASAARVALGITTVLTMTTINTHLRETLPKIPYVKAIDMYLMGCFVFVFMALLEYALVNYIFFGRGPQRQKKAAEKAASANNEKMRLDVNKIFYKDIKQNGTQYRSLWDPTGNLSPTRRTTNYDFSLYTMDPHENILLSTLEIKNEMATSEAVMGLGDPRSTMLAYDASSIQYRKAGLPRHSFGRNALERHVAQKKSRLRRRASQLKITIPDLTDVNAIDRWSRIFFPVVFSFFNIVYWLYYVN
T1 sequence (P18507 whole entry): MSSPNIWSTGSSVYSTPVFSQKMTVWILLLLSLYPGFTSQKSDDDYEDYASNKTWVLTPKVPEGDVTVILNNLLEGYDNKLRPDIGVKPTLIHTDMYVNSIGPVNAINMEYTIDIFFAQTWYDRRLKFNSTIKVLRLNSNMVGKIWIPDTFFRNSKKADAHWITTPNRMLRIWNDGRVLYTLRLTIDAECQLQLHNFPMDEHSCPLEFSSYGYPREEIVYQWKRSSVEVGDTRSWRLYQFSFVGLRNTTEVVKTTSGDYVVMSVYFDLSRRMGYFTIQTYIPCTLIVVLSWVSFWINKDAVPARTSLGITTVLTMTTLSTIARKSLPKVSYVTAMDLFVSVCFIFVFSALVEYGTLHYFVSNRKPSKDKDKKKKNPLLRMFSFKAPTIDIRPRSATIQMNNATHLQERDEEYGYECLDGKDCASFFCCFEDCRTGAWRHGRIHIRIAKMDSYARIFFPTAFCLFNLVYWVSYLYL
Summary of the method: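 Xenopus oocytes injected with α1, β2, γ2L cRNAs (~1 ng each). Two-electrode voltage clamp at -70 mV in frog Ringer's, pH 7.4. GABA set to give about 5% of the maximal (1 mM GABA) current. Steroid stocks in DMSO diluted into Ringer's, DMSO 0.3%. Modulation is potentiation plus any direct steroid current, fitted to a four-parameter logistic. Mean ± SEM.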

[3] = species on record: Rattus norvegicus; test: (§2) The maximum inhibitory potency was calculated by fitting [35S]TBPS inhibition data to a sigmoid function (rat brain cortical P2 membranes) (low affinity); assay type: functional
Summary of the method: (§3)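 Rat cortical P2 membranes washed in 200 mM NaCl/50 mM Na-K phosphate pH 7.4, incubated 90 min at room temperature with 2 nM [35S]TBPS, 5 µM GABA and test drug in DMSO (final 0.5%). Nonspecific binding defined with 2 µM unlabeled TBPS. Filtration, scintillation counting. Fits to one- or two-component, full or partial inhibition models chosen by F-test; IC50 and Imax as mean ± SEM of individual experiments.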

[4] = biological target: GABA-A receptor; anion channel; test: (§4) In vitro inhibition of [35S]TBPS binding to Gamma-aminobutyric acid A receptor in rat brain cortical membranes in the presence of 5 uM GABA (low affinity); assay type: cell membranes, Membrane; summary of the method: as §3
[5] = test system: Mus musculus; test: Percent of animals (n=8) not exhibiting PTZ-induced ( Pentylentetrazol protection) seizures 10 min following a 10 mg/kg ip dose of steroid.; assay type: functional; details: route intraperitoneal
Summary of the method: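 Male NSA mice (15-20 g), n = 8. […] Mice watched 30 min for clonic seizure (forelimb clonus ≥3 s). Read-out is the percent of mice protected.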

[6] = biological target: GABA-A receptor; anion channel; test: In vitro inhibition of [35S]TBPS binding to Gamma-aminobutyric acid A receptor in rat brain cortical membranes in the presence of 5 uM GABA (high affinity); assay type: cell membranes, Membrane; summary of the method: as §3
[7] = test system: Mus musculus; test: Anticonvulsant potency that produces blockade of PTZ-induced seizures when administered intraperitoneally; assay type: functional; details: ip
Summary of the method: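 Male NSA mice given steroid ip in 50% HP-β-CD 30 min before PTZ 85 mg/kg sc. Mice watched 30 min for forelimb clonus ≥3 s. Quantal dose-response; ED50 reported with 95% confidence interval.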

[8] = test system: Mus musculus; test: Anticonvulsant potency that produces blockade of MES-induced seizures when administered intraperitoneally; assay type: functional; details: ip
Summary of the method: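 Male NSA mice given steroid ip in 50% HP-β-CD 30 min before corneal electroshock (50 mA, 60 pulses/s, 0.8 ms pulses, 1 s). End-point is tonic hindlimb extension >90° within 30 s. Quantal dose-response; ED50 reported with 95% CI.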

[9] = biological target: GABA-A receptor; anion channel; test: In vitro inhibition of [35S]TBPS binding to gamma-aminobutyric-acid A receptor in rat brain cortical membranes in the presence of 5 uM GABA.; assay type: cell membranes, Membrane
Summary of the method: as §1, with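 “F-test.” for “F-test. IC50 and Imax come from individual experiments, given as mean ± SEM of 3–4.”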

[10] = biological target: GABA-A receptor; alpha-1/beta-2/gamma-2 (Homo sapiens) (UniProt P14867+P47870+P18507); test: Efficacy as fractional response (FR) relative to GABA maximum current elicited in the Xenopus oocytes; assay type: functional, cell-based; details: Oocyte
Summary of the method: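 Xenopus oocytes expressing α1β2γ2L GABAA receptors (~1 ng each cRNA), two-electrode voltage clamp at -70 mV in frog Ringer's pH 7.4. GABA set to give ~5% of maximal current (1 mM GABA). Steroid co-applied with 0.3% DMSO. Response taken as potentiation plus any direct current, expressed as a fraction of GABA maximum, fit to a four-parameter logistic.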

[11] = species on record: Rattus norvegicus; test: (§5) The maximum inhibitory potency was calculated by fitting [35S]TBPS inhibition data to a sigmoid function (rat brain cortical P2 membranes); assay type: functional; summary of the method: as §3
[12] = Toxic dose that produces increase in hanging-wire failure; assay type: toxicity; details: mouse
Summary of the method: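 Male NSA mice, 15–20 g, given steroid ip in 50% HP-β-CD 30 min before testing. Hanging wire of 2 mm diameter, 25 cm above padding. A pass means both hindpaws reach the wire within 5 s. Quantal scoring; TD50 with 95% confidence interval.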

[13] = Slope value was determined
[14] = biological target: GABA-A receptor; anion channel; test: In vitro inhibition of [35S]TBPS binding to Gamma-aminobutyric acid A (GABA-A) receptor of rat brain cortical membranes in the presence of 5 uM GABA(high affinity); assay type: cell membranes, Membrane; summary of the method: as §1
[15] = species on record: Rattus norvegicus; test: as §2; assay type: functional; summary of the method: as §1; remark: listed apart in the source
[16] = biological target: T2, Gamma-aminobutyric acid receptor subunit gamma-1 (Rattus norvegicus, UniProt P23574); test: In vitro inhibition of [35S]-TBPS binding to Gamma-aminobutyric acid A receptor in rat brain cortical membranes in the presence of 5 uM GABA (low affinity); assay type: functional, cell membranes, Membrane; summary of the method: as §1
T2 sequence (P23574 whole entry): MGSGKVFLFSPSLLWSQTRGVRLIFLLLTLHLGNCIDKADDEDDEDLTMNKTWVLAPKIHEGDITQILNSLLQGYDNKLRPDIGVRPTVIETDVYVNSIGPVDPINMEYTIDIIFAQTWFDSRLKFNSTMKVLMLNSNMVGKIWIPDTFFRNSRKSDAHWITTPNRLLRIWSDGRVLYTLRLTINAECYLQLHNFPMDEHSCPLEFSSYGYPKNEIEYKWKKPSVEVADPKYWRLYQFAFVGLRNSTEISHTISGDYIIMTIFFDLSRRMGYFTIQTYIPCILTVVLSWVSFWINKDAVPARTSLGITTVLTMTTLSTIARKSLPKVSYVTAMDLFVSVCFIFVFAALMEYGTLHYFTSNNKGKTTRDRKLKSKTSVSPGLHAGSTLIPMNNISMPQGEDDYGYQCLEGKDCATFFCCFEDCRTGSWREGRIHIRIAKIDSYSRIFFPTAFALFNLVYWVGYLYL

[17] = The slope value for efficacy and response
Summary of the method: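 Oocytes expressing α1β2γ2L GABAA receptors under two-electrode voltage clamp in frog Ringer's pH 7.4. GABA or steroid concentration-response data fitted to a four-parameter logistic equation to derive slope. Mean ± SEM.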

[18] = biological target: GABA-A receptor; anion channel; test: as §4; assay type: cell membranes, Membrane; summary of the method: as §1; remark: listed apart in the source
[19] = biological target: T2, Gamma-aminobutyric acid receptor subunit gamma-1; test: In vitro for inhibition of [35S]TBPS binding in rat brain cortical membranes in the presence of 5 uM GABA in two-component inhibition curve; assay type: functional, cell membranes, Membrane; summary of the method: as §1
[20] = species on record: Rattus norvegicus; test: as §5; assay type: functional; summary of the method: as §1; remark: listed apart in the source

Row | Structure (SMILES) | Imax [1] [%] | EC50 [2] [nM] | Imax [3] [%] | IC50 [4] [nM] | PTZ protection [5] [%] | IC50 [6] [nM] | ED50 [7] [mg/kg] | ED50 [8] [mg/kg] | IC50 [9] [nM] | Efficacy [10] | Imax [11] [%] | TD50 [12] [mg/kg] | Slope [13] | IC50 [14] [nM] | Imax [15] [%] | IC50 [16] [nM] | Slope [17] | IC50 [18] [nM] | IC50 [19] [nM] | Imax [20] [%]
1 | CC(=O)[C@H]1CC[C@H]2[C@@H]3CC[C@@H]4C[C@@](O)(C#Cc5ccc(N)cc5)CC[C@]4(C)[C@H]3CC[C@]12C | 17 | > 1000 | 84 | 11800 | 13 | 96 |  |  |  |  |  |  |  |  |  |  |  |  |  | 
2 | CC(=O)c1ccc(C#C[C@@]2(O)CC[C@@]3(C)[C@H](CC[C@@H]4[C@@H]3CC[C@]3(C)[C@@H](C(C)=O)CC[C@@H]43)C2)cc1 |  | 6.6 |  |  | 75 |  | 8.2 | 7.4 | 10 | 0.94 | 106 | 10 | 1.2 |  |  |  |  |  |  | 
3 | CC(=O)[C@H]1CC[C@H]2[C@@H]3CC[C@@H]4C[C@@](O)(C#Cc5ccccc5O)CC[C@]4(C)[C@H]3CC[C@]12C | 30 | 340 |  |  | 0 |  |  |  |  | 0.51 |  |  | 1.6 | 82 | 57 | 5100 |  |  |  | 
4 | CC(=O)[C@H]1CC[C@H]2[C@@H]3CC[C@@H]4C[C@@](O)(C#Cc5ccc(C=O)cc5)CC[C@]4(C)[C@H]3CC[C@]12C | 44 | 31 |  |  | 0 |  |  |  |  | 0.88 |  |  |  | 67 | 54 |  | 1.3 | 1600 | 1600 | 54
5 | CC(=O)c1ccc(C#C[C@@]2(O)CC[C@H]3[C@H](CC[C@@H]4[C@@H]3CC[C@]3(C)[C@@H](C(C)=O)CC[C@@H]43)C2)cc1 |  | 8.2 |  |  | 100 |  | 2.8 | 9.2 |  | 0.91 | 97 | 13.2 | 1.4 |  |  |  |  |  |  | 
